Measurements: ChEMBL document CHEMBL1141669, “Nitrile analogs of meperidine as high affinity and selective sigma-1 receptor ligands” (Eur J Med Chem, 2008)

Legend:
Mu-type opioid receptor = Mu-type opioid receptor (Homo sapiens, UniProt P35372); assay: Binding affinity to mu opioid receptor
[1] = molecular target: Kappa-type opioid receptor (Homo sapiens, UniProt P41145); assay: Binding affinity to kappa opioid receptor
[2] = molecular target: Delta-type opioid receptor (Homo sapiens, UniProt P41143); assay: Binding affinity to delta opioid receptor
Sequence of Delta-type opioid receptor (P41143 whole entry): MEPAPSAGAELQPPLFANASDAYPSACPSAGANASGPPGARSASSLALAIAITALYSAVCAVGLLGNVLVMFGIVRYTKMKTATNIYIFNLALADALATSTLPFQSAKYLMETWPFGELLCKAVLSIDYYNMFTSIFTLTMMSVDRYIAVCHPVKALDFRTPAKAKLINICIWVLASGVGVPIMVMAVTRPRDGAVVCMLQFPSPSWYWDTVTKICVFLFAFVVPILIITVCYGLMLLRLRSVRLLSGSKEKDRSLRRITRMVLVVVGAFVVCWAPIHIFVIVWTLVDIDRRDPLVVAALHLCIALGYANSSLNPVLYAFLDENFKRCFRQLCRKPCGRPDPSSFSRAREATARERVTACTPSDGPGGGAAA

[3] = molecular target: Sigma non-opioid intracellular receptor 1 (Rattus norvegicus, UniProt Q9R0C9); assay: Displacement of [3H](+)-pentazocine from sigma 1 opioid receptor in rat brain cerebellum; format: tissue-based
Sequence of Sigma non-opioid intracellular receptor 1 (Q9R0C9 whole entry): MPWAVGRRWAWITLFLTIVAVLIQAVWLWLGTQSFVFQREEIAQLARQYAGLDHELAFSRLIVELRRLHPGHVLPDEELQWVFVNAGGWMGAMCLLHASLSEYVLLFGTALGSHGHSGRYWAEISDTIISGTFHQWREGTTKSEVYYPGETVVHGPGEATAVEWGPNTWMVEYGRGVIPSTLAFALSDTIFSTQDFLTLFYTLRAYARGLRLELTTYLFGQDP
How it was run: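 σ1 radioligand binding with 5 nM [3H](+)-pentazocine in 50 mM Tris–HCl, pH 8.0. Nonspecific binding defined with 10 µM haloperidol. Test ligand at twelve concentrations, 120 min at 25 °C.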

[4] = Displacement of [3H]ditolylguanidine from sigma 2 opioid receptor in rat brain cerebellum; format: tissue-based
How it was run: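 σ2 sites labeled with 3 nM [3H]di-o-tolylguanidine, with 300 nM (+)-pentazocine present to mask σ1, in 50 mM Tris–HCl, pH 8.0. Nonspecific binding taken with 10 µM haloperidol. Twelve test-ligand concentrations, incubated 120 min at 25 °C.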

Rattus norvegicus = species: Rattus norvegicus; assay: Selectivity ratio of Ki for rat sigma 2 opioid receptor to Ki for rat sigma 1 opioid receptor

Sequence of Mu-type opioid receptor (P35372 whole entry): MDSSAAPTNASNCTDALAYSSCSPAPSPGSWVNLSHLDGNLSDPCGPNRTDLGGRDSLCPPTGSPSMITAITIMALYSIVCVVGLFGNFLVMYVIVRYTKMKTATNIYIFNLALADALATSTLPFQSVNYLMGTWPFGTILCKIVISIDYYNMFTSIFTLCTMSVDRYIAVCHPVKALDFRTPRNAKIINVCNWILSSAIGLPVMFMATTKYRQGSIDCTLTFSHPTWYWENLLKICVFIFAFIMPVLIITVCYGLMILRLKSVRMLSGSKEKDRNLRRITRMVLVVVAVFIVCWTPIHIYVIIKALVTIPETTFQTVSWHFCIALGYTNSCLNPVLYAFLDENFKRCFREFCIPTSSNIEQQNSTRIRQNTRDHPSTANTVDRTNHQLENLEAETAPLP
Sequence of Kappa-type opioid receptor (P41145 whole entry): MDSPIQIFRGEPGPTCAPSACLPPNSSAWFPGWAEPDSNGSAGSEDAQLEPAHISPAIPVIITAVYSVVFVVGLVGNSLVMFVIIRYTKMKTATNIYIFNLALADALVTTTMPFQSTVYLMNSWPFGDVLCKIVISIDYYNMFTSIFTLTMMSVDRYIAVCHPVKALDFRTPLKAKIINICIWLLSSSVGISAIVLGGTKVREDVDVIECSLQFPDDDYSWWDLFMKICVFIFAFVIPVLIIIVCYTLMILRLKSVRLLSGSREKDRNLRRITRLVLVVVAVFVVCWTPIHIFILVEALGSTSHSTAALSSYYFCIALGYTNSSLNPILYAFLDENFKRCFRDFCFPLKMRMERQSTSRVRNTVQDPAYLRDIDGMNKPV

| Compound | Ki (Mu-type opioid receptor) | Ki [1] | Ki [2] | Ki [3] | Ki [4] | Ratio Ki (Rattus norvegicus) |
| --- | --- | --- | --- | --- | --- | --- |
| C=C(C)CN1CCC(C#N)(c2ccccc2)CC1 | > 10000 nM | > 10000 nM | 5000 nM | 3.7 nM | 482 nM | 130 |
| CN1CCC(C#N)(c2ccccc2)CC1 | > 10000 nM | > 10000 nM | > 10000 nM | 113 nM | 2140 nM | 19 |
| CCCN1CCC(C#N)(c2ccccc2)CC1 | – | – | – | 1.7 nM | 143 nM | 84 |
| c1ccc(CCN2CCN(c3ccccn3)CC2)cc1 | – | – | – | 322 nM | 170 nM | 0.53 |
| c1ccc(CCN2CCCCC2)cc1 [1-PHENETHYLPIPERIDINE] | – | – | – | 30 nM | 138 nM | 5 |
| C=CCN1CCC(C#N)(c2ccccc2)CC1 | > 10000 nM | > 10000 nM | > 10000 nM | 2.2 nM | 662 nM | 300 |
| N#CC1(c2ccccc2)CCN(CCCc2ccccc2)CC1 | – | – | – | 0.38 nM | 46 nM | 120 |
| N#CC1(c2ccccc2)CCN(Cc2ccccc2)CC1 | 5900 nM | > 10000 nM | > 10000 nM | 0.41 nM | 657 nM | 1600 |
| CC(C)CN1CCC(C#N)(c2ccccc2)CC1 | – | – | – | 0.35 nM | 63 nM | 180 |
| N#CC1(c2ccccc2)CCN(CCc2ccccc2)CC1 | – | – | – | 3.3 nM | 118 nM | 36 |
| N#CC1(c2ccccc2)CCN(CCCCc2ccccc2)CC1 | 9800 nM | > 10000 nM | > 10000 nM | 49 nM | 1310 nM | 27 |
